F-actin modifier: modifiers of cytoskeleton assembly | inhibition, % at 2 µM | 91,000 compounds, 0.18% hits | HUVEC TNFa F-actin phalloidin imaging, high content;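 active = inhibition above the batch mean plus 3 SD and confirmed as a hit by visual image inspection, cut at about 30% in these data, passing the limit was not always enough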
PLK1 PBD inh: blocks phosphopeptide binding to human Plk1 polo box domain; Plk1 PBD phosphopeptide binding, fluorescence polarization; inhibition, %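 (tested at about 20 µM)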; 97,000 compounds, 0.13% hits; in the data active = inhibition above about 34%, passing the limit was not always enough
HIV Rev-RRE inh: disrupts HIV-1 Rev binding to RRE RNA | P05866 | Rev peptide-RRE RNA binding, FRET | inhibition, % at 8 µM | 97,000 compounds, 0.79% hits | AID 704;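 active = inhibition above the screen-wide mean plus 3 SD, cut at about 35% in these data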
Target sequence (P05866 whole entry, looked up): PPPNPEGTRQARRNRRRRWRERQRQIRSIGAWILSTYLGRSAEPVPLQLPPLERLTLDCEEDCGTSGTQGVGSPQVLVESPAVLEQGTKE
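assay system = Cy5-tagged RRE RNA duplex with fluorescein-tagged Rev peptide | incubation = 5 + 15 min at 25 °C | also added = labelled Rev peptide | measure = % inhibition of FRET ratio versus controls | benchmarks = DMSO wells as 0% and neomycin B wells as 100% inhibition | measured by = FRET fluorescence readout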
PLK1 inh: inhibitors of human PLK1 kinase | 97,000 compounds, 0.53% hits | recombinant PLK1 kinase, TR-FRET peptide phosphorylation | inhibition, % at 10 µM | P53350;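 active = inhibition of 50% or more in the single-concentration screen; inactive = inhibition below 50%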
E-sel TNF inh: blocks E-selectin expression induced by TNF alpha; HUVEC TNFa-induced E-selectin immunofluorescence, high content; inhibition, % at 2 µM; 120,000 compounds, 0.71% hits; AID 1246;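 active = inhibition above the batch mean plus 3 SD, and confirmed as a hit on visual image review, cut at about 43% in these data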
FAK blocker: FAK (human) kinase inhibition; Q05397; biochemical FAK kinase activity assay; AID 727; inhibition, %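 (tested at 7 µM)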; 97,000 compounds, 0.84% hits; in the data active = inhibition above about 19%
Each line names hits and unclear results; the compound was inactive in the other large screens; [ ] = another dose, or the depositor's remark. Compounds with a hit are over-represented: about 2.2% of the library has one in this group of screens.

Cc1[nH]c2ccccc2c1C(=O)CSc1nc2ccccc2c(=O)n1CCCN1CCOCC1	none
Cc1ccc(C(=O)OCn2ncc(Cl)c(Cl)c2=O)cc1	E-sel TNF inh 100
CCOC(=O)c1ccc(NC(=O)Cn2ncc(Cl)c(Cl)c2=O)cc1	E-sel TNF inh 100 (no result: F-actin modifier, PLK1 PBD inh, HIV Rev-RRE inh, PLK1 inh, FAK blocker)
Cc1ccc(C2(c3noc(CN4CCC(c5ccncc5)CC4)n3)CCCC2)cc1	none (no result: F-actin modifier, PLK1 PBD inh, HIV Rev-RRE inh, PLK1 inh, FAK blocker)
C=CCN1C(=O)C2(NNc3ccccc3O2)c2ccccc21 (stereo unspecified)	HIV Rev-RRE inh 69 (no result: F-actin modifier)
S=C(NCc1ccc(Cl)cc1Cl)NC1CCCCC1	none (no result: F-actin modifier, PLK1 PBD inh, HIV Rev-RRE inh, PLK1 inh, FAK blocker)
COc1cc(Cl)c(C)cc1NC(=O)COC(=O)c1cc[n+]([O-])cc1	none (no result: F-actin modifier, PLK1 PBD inh, HIV Rev-RRE inh, PLK1 inh, FAK blocker)
Cc1nc2ccc(NC(=O)c3cc(S(=O)(=O)N4CCOCC4)ccc3C)cc2s1	E-sel TNF inh 92
O=C(c1ccc([N+](=O)[O-])cc1)N(Cc1ccc(Br)cc1)N1C(=O)CCCC1=O	E-sel TNF inh 98 (no result: F-actin modifier)
C[C@@H](O)C1NC(=O)[C@H](CCCCN)NC(=O)c2cc([N+](=O)[O-])cc(I)c2NCCC[C@@H](C(N)=O)NC1=O (stereo partly specified)	none (no result: F-actin modifier, PLK1 PBD inh, HIV Rev-RRE inh, PLK1 inh, FAK blocker)
Cn1c2c(c(=O)n(C)c1=O)C(C(F)(F)F)(C(F)(F)F)N=C(CCC1CCCCC1)N2	none (no result: F-actin modifier, PLK1 PBD inh, HIV Rev-RRE inh, PLK1 inh, FAK blocker)
COc1ccc(S(=O)(=O)n2ccc(-c3ccc(OCCN(C)c4ccccn4)cc3)n2)cc1	F-actin modifier 66
O=c1oc(/C=C/c2ccccc2)nc2sc3c(c12)CCC3	HIV Rev-RRE inh 38
Cc1nc(SCC(N)=O)c([N+](=O)[O-])[nH]1	E-sel TNF inh 63 (no result: F-actin modifier, PLK1 PBD inh, HIV Rev-RRE inh, PLK1 inh, FAK blocker)
CSc1nnc(C)c(/C=C/Nc2ccc(Cl)cc2)n1	HIV Rev-RRE inh 42
CCCCN1C(=O)C2(NNc3ccccc3O2)c2ccccc21 (stereo unspecified)	HIV Rev-RRE inh 73
CSc1nnc(C)c(/C=C/Nc2ccc(F)cc2)n1	HIV Rev-RRE inh 89[fluorescence artefact?]
O=C(COC(=O)C1CC1)NCc1ccccc1Cl	none
CCOC(=O)CSC(C)C(=O)Nc1nnc(C(C)C)s1 (stereo unspecified)	PLK1 inh 64 (no result: F-actin modifier, E-sel TNF inh)
O=C1CC(c2ccccc2)SC(N(c2ccccc2)c2ccccc2)=N1 (stereo unspecified)	E-sel TNF inh 62 (no result: F-actin modifier, PLK1 PBD inh, HIV Rev-RRE inh, PLK1 inh, FAK blocker)
O=C(Cn1c(=O)c(=O)n(Cc2ccccc2)c2ccc(Cl)cc21)Nc1cccc(F)c1	none (no result: F-actin modifier, PLK1 PBD inh, HIV Rev-RRE inh, PLK1 inh, FAK blocker)
CCCCSc1nc(C)[nH]c1[N+](=O)[O-]	none
c1nc(N2CCCC2)c2[nH]cnc2n1	FAK blocker 34
N=c1sccn1CC(=O)NCCc1ccc(Cl)cc1	E-sel TNF inh 81
O=C(/C=C/c1cccc(Cl)c1)NCCN1CCOCC1	none (no result: F-actin modifier, PLK1 PBD inh, HIV Rev-RRE inh, PLK1 inh, FAK blocker)
COc1ccc(N=C2NC(=O)S/C2=C\c2ccc(N(C)C)cc2)cc1	HIV Rev-RRE inh 117[fluorescence artefact?]
Cn1c(N)c(C#N)c2c(c1=S)CSC(C)(C)C2	HIV Rev-RRE inh 40 (no result: E-sel TNF inh)
CCOc1ccc(N(C(=O)C2CCCO2)C2C=CS(=O)(=O)C2)cc1 (stereo unspecified)	none (no result: F-actin modifier, PLK1 PBD inh, HIV Rev-RRE inh, PLK1 inh, FAK blocker)
CCc1ccccc1N1CC23C=CC(O2)C(C(=O)OC)C3C1=O (stereo unspecified)	PLK1 inh 57 (no result: F-actin modifier, E-sel TNF inh)
O=C(O)C1C2C=CC(O2)C1C(=O)Nc1ccc(S(=O)(=O)Nc2ccccc2)cc1 (stereo unspecified)	F-actin modifier 38
O=S(=O)(c1ccc2c(c1)C(=NO)c1cc(S(=O)(=O)N3CCCCC3)ccc1-2)N1CCCCC1	F-actin modifier 60
CC1CCN(S(=O)(=O)c2ccc3c(c2)C(=NO)c2cc(S(=O)(=O)N4CCC(C)CC4)ccc2-3)CC1	none (no result: E-sel TNF inh)
O=C(COC(=O)c1cncc(Br)c1)NC1CCCC1	none (no result: F-actin modifier, PLK1 PBD inh, HIV Rev-RRE inh, PLK1 inh, FAK blocker)
N#CCC(=O)N1CCN(C=O)CC1	none (no result: F-actin modifier, PLK1 PBD inh, HIV Rev-RRE inh, PLK1 inh, FAK blocker)
O=C(NCc1ccccc1C(F)(F)F)C1CC(c2ccccc2[N+](=O)[O-])=NO1 (stereo unspecified)	none
O=C(c1ccc(S(=O)(=O)NCc2ccco2)cc1)N1CCN(Cc2ccc3c(c2)OCO3)CC1	none (no result: F-actin modifier, PLK1 PBD inh, HIV Rev-RRE inh, PLK1 inh, FAK blocker)
O=C(CSc1nnc2c(n1)[nH]c1ccccc12)Nc1ccc(S(=O)(=O)Nc2ncccn2)cc1	none (no result: F-actin modifier, PLK1 PBD inh, HIV Rev-RRE inh, PLK1 inh, FAK blocker)
CCCCN1C(=O)C(O)(CC(=O)c2ccccc2OC)c2ccccc21 (stereo unspecified)	none (no result: F-actin modifier, PLK1 PBD inh, HIV Rev-RRE inh, PLK1 inh, FAK blocker)
COc1ccc(-n2c(C)cc(C(=O)COc3ccc(C)nc3[N+](=O)[O-])c2C)cc1	E-sel TNF inh 62 (no result: F-actin modifier, PLK1 PBD inh, HIV Rev-RRE inh, PLK1 inh, FAK blocker)
O=C(OCC(=O)N1CCCC1)c1ccc(S(=O)(=O)Nc2ccccc2)cc1	none (no result: F-actin modifier, PLK1 PBD inh, HIV Rev-RRE inh, PLK1 inh, FAK blocker)
C=CCN1C(=O)C(O)(CC(=O)c2ccc(-n3cccc3)cc2)c2ccccc21 (stereo unspecified)	none

High-throughput results as filed in PubChem.
